# UPR XBP1 act: adaptive UPR (XBP1) activation | 330,000 compounds, 0.33% hits | CHO-XBP1 luciferase reporter, IRE1-XBP1 UPR activation, luminescence; percent of tunicamycin response, DMSO as zero | activation, % at 20 µM;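 active = versus positive control, 20 µM dose yields 30% or more activation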;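 note: 100% = tunicamycin at 10 µg/mL and 0% = DMSO only wells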
#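 Material: CHO cell line with stable XBP1 luciferase reporter; buffer or medium: F12 medium containing 10% fetal bovine serum; compound: single point, 20 µM final compound, 1% DMSO; incubation: 6 h treatment, 37 °C; measured by: glow luminescence from Steady-Glo reagent; evaluation: activation, % of tunicamycin; control set: tunicamycin high, DMSO low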
# CHOP inhibitor: inhibitors of CHOP induction in ER stress response. CHO-K1 CHOP-promoter luciferase, tunicamycin-induced, 15-18 h. inhibition, % at 10 µM. 220,000 compounds, 3.8% hits. AID 2732;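 active = compounds that reduced the stress-induced luciferase reporter signal by more than about 70% of percent inhibition, limit read from the data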;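 note: 0% = tunicamycin plus vehicle and 100% = wells without tunicamycin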
# NOD2-RIPK2 inh: blocks binding of human NOD2 to RIPK2; O43353; inhibition, % at 4.98 µM; CHO BLA complementation NOD2-RIPK2, CCF4 ratio; 360,000 compounds, 0.38% hits; in the data active = inhibition above about 21%;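 note: 0% = vehicle only and 100% = reference blocker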
# Target sequence (O43353 whole entry, looked up): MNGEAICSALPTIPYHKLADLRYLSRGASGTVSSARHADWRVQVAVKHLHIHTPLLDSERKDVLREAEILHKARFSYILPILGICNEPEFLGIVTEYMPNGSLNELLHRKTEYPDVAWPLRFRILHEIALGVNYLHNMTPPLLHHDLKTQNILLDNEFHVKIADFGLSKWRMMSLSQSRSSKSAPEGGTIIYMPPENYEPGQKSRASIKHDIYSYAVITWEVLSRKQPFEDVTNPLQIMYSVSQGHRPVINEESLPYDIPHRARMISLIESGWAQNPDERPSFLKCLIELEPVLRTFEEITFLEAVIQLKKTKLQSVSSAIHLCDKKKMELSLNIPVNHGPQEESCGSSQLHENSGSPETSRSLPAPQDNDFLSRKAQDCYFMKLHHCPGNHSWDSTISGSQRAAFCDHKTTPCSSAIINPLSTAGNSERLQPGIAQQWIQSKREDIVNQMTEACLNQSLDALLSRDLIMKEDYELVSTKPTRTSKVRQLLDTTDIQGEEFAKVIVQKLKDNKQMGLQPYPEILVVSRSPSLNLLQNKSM
# CHOP UPR activ: apoptotic UPR (CHOP) activation. CHO-CHOP luciferase reporter, luminescence; percent of tunicamycin response over DMSO baseline. activation, % at 10 µM. 330,000 compounds, 0.34% hits;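 active = at 10 µM dose, activation of 40% or more, normalized to positive control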;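 note: 100% = tunicamycin at 10 µg/mL and 0% = DMSO alone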
#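 Assay system: CHO cells with stable CHOP pathway luciferase reporter; Buffer or medium: F12 plus 10% serum; Times: 16-18 h cell attachment, then 6 h compound exposure, 37 °C; Signal: luciferase luminescence; Read-out basis: percent activation relative to tunicamycin control; Control set: tunicamycin high control, DMSO low control.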
# TLR9-MyD88 inh: blocks human TLR9 binding to MyD88; CHO BLA complementation TLR9-MyD88, CCF4 FRET ratio; 340,000 compounds, 0.21% hits; inhibition, % at 4.98 µM;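 active = inhibition above the mean over all tested compounds plus 3 SD, cut at about 21% in these data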;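 note: 0% = DMSO only wells and 100% = clavulanate BLA inhibitor control wells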
# TLR4 MyD88 comp: TLR4-MyD88 interaction inhibition in cells | O00206+Q99836 | HeLa CL3-4 TLR4/MyD88 BLA complementation, FRET ratio | inhibition, % at 8.4 µM | 200,000 compounds, 0.18% hits | AID 861; in the data active = inhibition above about 25%;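 note: 0% = vehicle and 100% = reference inhibitor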
# XBP1 UPR conf: adaptive UPR (XBP1) activation, confirmed; AID 485299; 1,000 compounds, 63% hits; activation, % at 20 µM; CHO-XBP1 IRE1-XBP1 luciferase reporter, luminescence; shares compounds with UPR XBP1 act;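 active = reporter signal at least 30% of the positive control's activation in two or more of four replicate wells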;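 note: plate controls were DMSO negative control for no effect and tunicamycin 10 µg/mL positive control for full effect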
# The depositor's hits bear a star; x = no result given. Many of the other results were omitted from the sample, so hits are more common in it than they were.
SMILES,UPR XBP1 act,CHOP inhibitor,NOD2-RIPK2 inh,CHOP UPR activ,TLR9-MyD88 inh,TLR4 MyD88 comp,XBP1 UPR conf
CC(=O)N1CCN(CC(=O)Nc2ccccc2Sc2ccc(Cl)cc2)CC1,0,17,1,0,-10,5,x
Cc1ccc(OCC(O)CNC2CCCC2)c(C)c1 (configuration not stated),-2,x,4,-1,8,x,x
CC(=O)Nc1ccc(-c2noc(-c3csc([C@@H]4C[C@H](O)[C@@H](CO)O4)n3)n2)cc1,x,x,-13,x,x,x,x
CC1=C(C(=O)N(C(C)C)C(C)C)CC(CC(=O)NCCN2CCOCC2)C(=O)N1Cc1ccccc1 (configuration not stated),x,x,9,x,-3,x,x
Cc1cc(C)c(S(=O)(=O)N2CCN(C3CC(=O)N(c4ccccc4Cl)C3=O)CC2)c(C)c1 (configuration not stated),-2,x,6,0,-2,x,x
CCc1ccc2[nH]c3nc(SCC(=O)NNC(=O)c4ccc(C(C)(C)C)cc4)nnc3c2c1,60*,89*,-4,2,5,6,42*
CC(=O)OCn1ncc(N2CCOCC2)c(Br)c1=O,1,x,8,1,-12,x,x
Cc1ccccc1-c1nc2cc(Cl)ccc2c(=O)o1,49*,x,-2,0,-1,x,16
CCCS(=O)(=O)NC(=O)C1(C)CCCN(C(=O)c2cc(F)cc(F)c2)C1 (configuration not stated),x,x,4,x,x,x,x
COc1ccc(OC)c(NC(=O)c2ccccc2SC)c1,0,4,10,1,5,-3,x
Cc1ccc(Cn2c(C(C)Nc3nc(-c4ccc(F)cc4)cs3)nc3cc(Cl)c(Cl)cc32)cc1 (configuration not stated),35*,x,-3,2,6,x,30*
NC(=S)N=Nc1c(O)[nH]c2ccccc12,-2,4,-4,3,3,5,x
CC1=C(C(=O)OCc2ccccc2)C(c2cccnc2)n2ncnc2N1 (configuration not stated),-1,-1,4,1,-49,-17,x
Cc1c(C(=O)NCc2cccnc2)oc2ccc(S(=O)(=O)N3CCC4(CC3)OCCO4)cc12,-2,2,4,2,0,-2,x
Cc1cc(=O)[nH]c(N=N/C(=N/Nc2ccc(O)cc2)c2ccccc2)n1,0,50,-6,3,8,-1,x
CC(C)N(C(=O)[C@H]1C[C@H](CC(=O)NCC23CC4CC(CC(C4)C2)C3)C(=O)N2CCc3c([nH]c4ccc(Cl)cc34)[C@]12C)C(C)C,39*,x,3,9,-18,x,50*
C[C@H]1CN([C@@H](C)CO)C(=O)CCCn2nncc2CO[C@@H]1CN(C)C(=O)Cc1ccccc1,x,x,12,x,-4,x,x
COc1ccc2oc(-c3ccc(C)c(NC(=O)c4ccc(N5CCOCC5)c([N+](=O)[O-])c4)c3)nc2c1,119*,5,0,8,6,8,140*
COC(=O)c1sccc1NC(=O)c1cc(-c2cccc(C)c2)nc2ccccc12,64*,28,-5,-1,-6,6,80*
Cc1ccc(S(=O)(=O)NC2CCCCCCC2)cc1,-3,x,2,-1,-1,x,x
C/C(=N\NC(N)=S)C1=CCC2C3CC[C@H]4CC(O)CC[C@]4(C)C3CC[C@]12C (some centres not stated),41*,x,-6,21,-3,x,10
CCCCCCOc1ccc(/C=c2\s/c(=C(/C#N)C(=O)NCc3ccco3)n(-c3ccccc3)c2=O)cc1,45*,11,-1,6,-4,3,26
CCOC(=O)C1=C(O)/C(=C/c2cc(OC)c(OC)c(OC)c2)SC1=Nc1ccc(OC)cc1,36*,31,-1,4,-2,-3,18
O=C(NCc1cccnc1)c1cc(C(=O)NCc2cccnc2)cc([N+](=O)[O-])c1,x,x,-21,x,-29,x,x
O=C(Nc1ccc2oc(-c3cccnc3)nc2c1)c1ccco1,2,-3,2,3,-6,-12,x
SMILES,UPR XBP1 act,CHOP inhibitor,NOD2-RIPK2 inh,CHOP UPR activ,TLR9-MyD88 inh,TLR4 MyD88 comp,XBP1 UPR conf
CC(C)c1ccc(/C=N/NC(=O)c2ccc(-n3cnnn3)cc2)cc1,4,x,-2,2,1,x,x
CCOC(=O)c1nnn2c1nc(Nc1cccc(C(F)(F)F)c1)c1ccccc12,70*,13,-3,30,x,x,41*
O=C1NC[C@H](CCCCN2C[C@@H](Cc3ccccc3)N(CCC3CCCCC3)C(=O)C2=O)N(CCC2CCCCC2)C1=O,x,x,-6,x,x,x,x
CCC[C@@H](CNC)NC[C@H](Cc1ccccc1)NCCCCc1ccccc1,46*,x,3,10,1,x,25
CC(Oc1ccccc1Cl)C(=O)Nc1ccccc1C(=O)N1CCOCC1 (configuration not stated),32*,x,4,-2,3,x,0
O=C(O)c1ccc(/C=C/c2nc3ccccc3c(=O)[nH]2)cc1,-8,x,-12,-2,-7,x,x
COc1cc(/C=N/NC(=O)c2sc3nc(C)cc(C)c3c2N)ccc1O,46*,59,-2,1,x,x,16
Cc1ccc(/C=C2/Sc3ccc(C(=O)NCc4ccccn4)cc3NC2=O)cc1,32*,x,-10,7,2,x,0
COc1ccc(S(=O)(=O)NC(=O)C2(C)CCN2C(=O)C2(c3ccccc3)CCCC2)cc1 (configuration not stated),x,x,-12,x,x,x,x
CCC1CCc2c(sc3nc(SCC(=O)NCc4ccco4)n(-c4ccccc4)c(=O)c23)C1 (configuration not stated),43*,29,8,3,0,11,70*
COc1ccc(-c2c(C(C)=O)c(C)nc3sc4c(c23)NC(c2ccccc2)NC4=O)cc1 (configuration not stated),60*,7,-2,2,-5,16,12
CCCNC(=O)c1c(N)n(-c2ccc3c(c2)OCO3)c2nc3ccccc3nc12,44*,80*,7,20,0,1,29*
CCN=C1S/C(=C\c2cn(CC(=O)NCc3ccco3)c3ccccc23)C(=O)N1CC,116*,x,6,0,11,x,97*
CCCc1nnc(NC(=O)Cn2c(=O)oc3ccccc32)s1,2,11,-8,-1,-4,-11,x
O=C(CCC(=O)Nc1ccc(F)cc1)N/N=C/c1cccc(Br)c1,-8,x,-14,3,5,x,x
CC(C)C[C@H]1CN(CCCC[C@H]2CNC(=O)C(=O)N2CCc2ccc(O)cc2)C(=O)C(=O)N1CCc1ccccc1,x,x,2,x,x,x,x
CCOc1cc(/C=C(/C#N)c2nc3ccccc3[nH]2)ccc1Oc1ccc([N+](=O)[O-])cn1,0,66,9,10,-10,11,x
